Results taken from ChEMBL document CHEMBL1147076, “Antitumor activity of MLN8054, an orally active small-molecule inhibitor of Aurora A kinase” (Proc Natl Acad Sci U S A, 2007).
Calls of active or inactive are those of the source. The calls are words filed in the database; no cut-off is given here.

Experiments:
[1] = molecular target: Vascular endothelial growth factor receptor 3 (Homo sapiens) (UniProt P35916); experiment: Activity of human Flt4 kinase at 1 uM
Method in brief: (§1)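 Single-point kinase profiling: each kinase in a 226-kinase panel tested with compound at 1 μM and ATP at 10 μM in every assay, run by an external screening service.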

[2] = molecular target: Homeodomain-interacting protein kinase 2 (Homo sapiens) (UniProt Q9H2X6); experiment: Activity of human HIPK2 kinase at 1 uM; method in brief: as §1
[3] = molecular target: Tyrosine-protein kinase JAK2 (Homo sapiens) (UniProt O60674); experiment: Activity of human JAK2 kinase at 1 uM
[4] = molecular target: LIM domain kinase 1 (Homo sapiens) (UniProt P53667); experiment: Activity of human LIMK1 kinase at 1 uM
[5] = molecular target: Dual specificity mitogen-activated protein kinase kinase 1 (Homo sapiens) (UniProt Q02750); experiment: Activity of human MEK1 kinase at 1 uM
[6] = molecular target: Maternal embryonic leucine zipper kinase (Homo sapiens) (UniProt Q14680); experiment: Activity of human MELK kinase at 1 uM; method in brief: as §1
[7] = molecular target: Dual specificity mitogen-activated protein kinase kinase 4 (Mus musculus) (UniProt P47809); experiment: Activity of mouse MKK4 kinase at 1 uM
Sequence of Dual specificity mitogen-activated protein kinase kinase 4 (Mus musculus) (P47809 whole entry): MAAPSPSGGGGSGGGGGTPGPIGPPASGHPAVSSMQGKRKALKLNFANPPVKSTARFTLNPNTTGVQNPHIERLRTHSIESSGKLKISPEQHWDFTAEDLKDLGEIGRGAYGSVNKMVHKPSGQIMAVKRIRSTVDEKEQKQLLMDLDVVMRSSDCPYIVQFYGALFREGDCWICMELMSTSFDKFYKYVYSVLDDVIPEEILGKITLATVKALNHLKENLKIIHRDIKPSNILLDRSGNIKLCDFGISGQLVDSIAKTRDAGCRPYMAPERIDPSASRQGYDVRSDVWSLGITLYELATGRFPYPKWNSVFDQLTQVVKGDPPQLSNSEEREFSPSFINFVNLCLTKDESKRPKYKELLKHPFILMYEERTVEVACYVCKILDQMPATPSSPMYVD
Method in brief: (§2)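 Single-point screen in a 226-kinase panel run by an outside service. Test compound at 1 μM with ATP at 10 μM in every assay. Other assay conditions are not given.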

[8] = molecular target: Serine/threonine-protein kinase MRCK alpha (Homo sapiens) (UniProt Q5VT25); experiment: Activity of human MRCKalpha kinase at 1 uM
[9] = molecular target: Serine/threonine-protein kinase MRCK beta (Homo sapiens) (UniProt Q9Y5S2); experiment: Activity of human MRCKbeta kinase at 1 uM
[10] = molecular target: Serine/threonine-protein kinase PAK 3 (Homo sapiens) (UniProt O75914); experiment: Activity of human PAK3 kinase at 1 uM; method in brief: as §2
[11] = molecular target: Phosphorylase b kinase gamma catalytic chain, liver/testis isoform (Homo sapiens) (UniProt P15735); experiment: Activity of human PhKgamma2 kinase at 1 uM; method in brief: as §2
[12] = molecular target: Phosphatidylinositol 4,5-bisphosphate 3-kinase catalytic subunit gamma isoform (Homo sapiens) (UniProt P48736); experiment: Activity of human PI 3-kinase gamma at 1 uM; method in brief: as §1
Sequence of Phosphatidylinositol 4,5-bisphosphate 3-kinase catalytic subunit gamma isoform (Homo sapiens) (P48736 whole entry, looked up, canonical isoform): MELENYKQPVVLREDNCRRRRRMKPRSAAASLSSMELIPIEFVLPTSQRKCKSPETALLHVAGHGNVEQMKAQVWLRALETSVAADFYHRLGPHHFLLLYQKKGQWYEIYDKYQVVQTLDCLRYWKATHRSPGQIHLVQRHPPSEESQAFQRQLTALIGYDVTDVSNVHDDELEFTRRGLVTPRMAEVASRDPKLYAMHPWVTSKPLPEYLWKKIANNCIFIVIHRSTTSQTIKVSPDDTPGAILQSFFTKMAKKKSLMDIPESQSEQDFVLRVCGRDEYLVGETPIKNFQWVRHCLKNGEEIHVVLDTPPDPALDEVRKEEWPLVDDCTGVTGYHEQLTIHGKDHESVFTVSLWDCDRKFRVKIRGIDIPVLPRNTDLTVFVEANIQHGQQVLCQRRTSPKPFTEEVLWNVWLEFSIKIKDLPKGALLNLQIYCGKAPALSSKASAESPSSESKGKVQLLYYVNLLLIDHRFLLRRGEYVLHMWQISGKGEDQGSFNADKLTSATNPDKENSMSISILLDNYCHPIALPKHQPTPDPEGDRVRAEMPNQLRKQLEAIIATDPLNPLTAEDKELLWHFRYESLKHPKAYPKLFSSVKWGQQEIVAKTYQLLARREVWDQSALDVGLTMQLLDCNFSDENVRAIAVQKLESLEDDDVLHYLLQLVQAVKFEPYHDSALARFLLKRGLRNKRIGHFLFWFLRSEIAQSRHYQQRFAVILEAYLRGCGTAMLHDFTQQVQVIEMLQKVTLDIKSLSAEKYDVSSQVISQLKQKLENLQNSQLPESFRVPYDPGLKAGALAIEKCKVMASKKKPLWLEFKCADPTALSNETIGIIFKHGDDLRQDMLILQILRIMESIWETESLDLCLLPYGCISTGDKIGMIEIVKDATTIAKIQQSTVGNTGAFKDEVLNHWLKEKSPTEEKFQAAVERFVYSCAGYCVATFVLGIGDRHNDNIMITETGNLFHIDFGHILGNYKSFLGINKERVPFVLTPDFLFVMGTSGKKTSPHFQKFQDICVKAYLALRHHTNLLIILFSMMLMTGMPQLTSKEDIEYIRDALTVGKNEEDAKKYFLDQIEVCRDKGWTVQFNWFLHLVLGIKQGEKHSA

[13] = molecular target: Protein kinase C delta type (Homo sapiens) (UniProt Q05655); experiment: Activity of human PKCdelta kinase at 1 uM; method in brief: as §1
[14] = molecular target: Protein kinase C eta type (Homo sapiens) (UniProt P24723); experiment: Activity of human PKCeta kinase at 1 uM; method in brief: as §2
[15] = molecular target: Protein kinase C theta type (Homo sapiens) (UniProt Q04759); experiment: Activity of human PKCtheta kinase at 1 uM; method in brief: as §1
[16] = molecular target: cGMP-dependent protein kinase 1 (Homo sapiens) (UniProt Q13976); experiment: Activity of human PKG1-beta kinase at 1 uM; method in brief: as §1
Sequence of cGMP-dependent protein kinase 1 (Homo sapiens) (Q13976 whole entry): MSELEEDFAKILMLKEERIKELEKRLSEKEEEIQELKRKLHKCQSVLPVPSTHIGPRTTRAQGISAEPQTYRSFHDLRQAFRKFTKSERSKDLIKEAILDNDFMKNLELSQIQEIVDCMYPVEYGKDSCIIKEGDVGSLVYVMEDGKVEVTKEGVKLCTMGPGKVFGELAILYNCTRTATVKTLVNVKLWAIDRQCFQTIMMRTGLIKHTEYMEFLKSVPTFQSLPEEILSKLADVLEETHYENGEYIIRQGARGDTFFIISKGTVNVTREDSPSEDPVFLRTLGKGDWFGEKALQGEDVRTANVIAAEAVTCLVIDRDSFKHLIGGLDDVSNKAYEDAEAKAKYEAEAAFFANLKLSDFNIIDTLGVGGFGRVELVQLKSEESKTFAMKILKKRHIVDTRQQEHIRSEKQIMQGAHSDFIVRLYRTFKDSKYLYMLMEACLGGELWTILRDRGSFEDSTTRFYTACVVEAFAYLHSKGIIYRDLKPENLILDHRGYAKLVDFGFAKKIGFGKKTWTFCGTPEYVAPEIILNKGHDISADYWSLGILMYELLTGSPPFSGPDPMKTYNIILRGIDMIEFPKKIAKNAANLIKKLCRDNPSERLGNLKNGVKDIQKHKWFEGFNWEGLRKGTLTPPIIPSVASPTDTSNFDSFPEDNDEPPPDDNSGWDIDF

[17] = molecular target: Tyrosine-protein kinase FRK (Homo sapiens) (UniProt P42685); experiment: Activity of human PTK5 kinase at 1 uM; method in brief: as §2
[18] = molecular target: Proto-oncogene tyrosine-protein kinase receptor Ret (Homo sapiens) (UniProt P07949); experiment: Activity of human Ret kinase at 1 uM
Method in brief: (§3)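 Single-concentration screen across a 226-kinase panel run by an outside provider; test compound at 1 μM with 10 μM ATP in every assay. Other conditions not detailed.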

[19] = molecular target: Rho-associated protein kinase 2 (Homo sapiens) (UniProt O75116); experiment: Activity of human ROCK2 kinase at 1 uM; method in brief: as §2
[20] = molecular target: Mitogen-activated protein kinase 13 (Homo sapiens) (UniProt O15264); experiment: Activity of human SAPK4 kinase at 1 uM; method in brief: as §2
[21] = molecular target: Death-associated protein kinase 1 (Homo sapiens) (UniProt P53355); experiment: Activity of human DAPK1 kinase at 1 uM; method in brief: as §1
[22] = molecular target: Death-associated protein kinase 2 (Homo sapiens) (UniProt Q9UIK4); experiment: Activity of human DAPK2 kinase at 1 uM; method in brief: as §1
[23] = molecular target: Eukaryotic elongation factor 2 kinase (Homo sapiens) (UniProt O00418); experiment: Activity of human eEF-2K kinase at 1 uM; method in brief: as §3
[24] = molecular target: Ephrin type-A receptor 3 (Homo sapiens) (UniProt P29320); experiment: Activity of human EphA3 kinase at 1 uM
[25] = molecular target: Tyrosine-protein kinase ABL2 (Mus musculus) (UniProt Q4JIM5); experiment: Activity of mouse Arg kinase at 1 uM; method in brief: as §3
[26] = Inhibition of CAMK2 by radioactive flashplate assay
PC-3 [27] = experiment: Antitumor activity against human PC3 cells xenografted into athymic nude NCR nu/nu mouse at 10 mg/kg, po BID after 21 days relative to control; assay type: functional
Method in brief: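 Oral dosing for 21 days in 10% hydroxypropyl-β-cyclodextrin/5% sodium bicarbonate. Caliper volumes, L × W2 × 0.5. TGI = (Δcontrol − Δtreated average volume) × 100/Δcontrol.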

[28] = molecular target: Mitogen-activated protein kinase kinase kinase 5 (Homo sapiens) (UniProt Q99683); experiment: Activity of human ASK1 kinase at 1 uM
Sequence of Mitogen-activated protein kinase kinase kinase 5 (Homo sapiens) (Q99683 whole entry): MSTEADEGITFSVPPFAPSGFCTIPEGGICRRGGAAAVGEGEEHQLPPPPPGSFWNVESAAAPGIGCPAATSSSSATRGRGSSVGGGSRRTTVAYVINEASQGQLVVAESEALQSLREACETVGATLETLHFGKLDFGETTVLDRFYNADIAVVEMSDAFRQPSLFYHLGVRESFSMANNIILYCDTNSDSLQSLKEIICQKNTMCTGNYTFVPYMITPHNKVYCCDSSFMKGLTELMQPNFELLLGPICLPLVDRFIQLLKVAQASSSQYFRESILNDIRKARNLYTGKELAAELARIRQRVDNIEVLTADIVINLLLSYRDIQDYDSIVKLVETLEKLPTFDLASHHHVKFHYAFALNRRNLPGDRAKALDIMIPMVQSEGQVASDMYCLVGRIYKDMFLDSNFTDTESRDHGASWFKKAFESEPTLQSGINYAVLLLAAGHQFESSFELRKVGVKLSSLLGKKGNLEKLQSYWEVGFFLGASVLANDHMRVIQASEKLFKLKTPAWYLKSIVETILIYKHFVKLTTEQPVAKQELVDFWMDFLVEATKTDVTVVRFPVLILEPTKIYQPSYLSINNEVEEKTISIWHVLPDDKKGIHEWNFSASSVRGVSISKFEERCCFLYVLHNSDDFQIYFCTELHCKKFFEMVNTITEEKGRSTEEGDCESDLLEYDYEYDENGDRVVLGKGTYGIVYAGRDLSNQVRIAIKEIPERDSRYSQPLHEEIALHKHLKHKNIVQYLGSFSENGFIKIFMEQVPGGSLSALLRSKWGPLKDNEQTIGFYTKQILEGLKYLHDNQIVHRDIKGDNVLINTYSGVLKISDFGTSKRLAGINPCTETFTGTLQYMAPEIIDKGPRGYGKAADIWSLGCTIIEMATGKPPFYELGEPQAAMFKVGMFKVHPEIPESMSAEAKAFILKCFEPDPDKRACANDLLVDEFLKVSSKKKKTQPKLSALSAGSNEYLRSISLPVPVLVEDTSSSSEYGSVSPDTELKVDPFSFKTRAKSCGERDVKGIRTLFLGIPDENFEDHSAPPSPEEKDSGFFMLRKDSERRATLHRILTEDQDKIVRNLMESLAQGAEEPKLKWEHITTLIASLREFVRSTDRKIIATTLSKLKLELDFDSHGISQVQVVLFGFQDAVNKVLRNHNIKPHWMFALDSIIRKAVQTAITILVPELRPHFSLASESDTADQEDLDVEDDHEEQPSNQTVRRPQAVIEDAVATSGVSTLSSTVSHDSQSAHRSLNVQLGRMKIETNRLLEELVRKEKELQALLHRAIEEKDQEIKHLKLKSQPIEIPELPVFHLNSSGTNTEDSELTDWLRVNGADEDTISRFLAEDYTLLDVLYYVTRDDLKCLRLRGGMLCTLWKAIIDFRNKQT

[29] = molecular target: Tyrosine-protein kinase receptor UFO (Homo sapiens) (UniProt P30530); experiment: Activity of human Axl kinase at 1 uM; method in brief: as §1
Sequence of Tyrosine-protein kinase receptor UFO (Homo sapiens) (P30530 whole entry): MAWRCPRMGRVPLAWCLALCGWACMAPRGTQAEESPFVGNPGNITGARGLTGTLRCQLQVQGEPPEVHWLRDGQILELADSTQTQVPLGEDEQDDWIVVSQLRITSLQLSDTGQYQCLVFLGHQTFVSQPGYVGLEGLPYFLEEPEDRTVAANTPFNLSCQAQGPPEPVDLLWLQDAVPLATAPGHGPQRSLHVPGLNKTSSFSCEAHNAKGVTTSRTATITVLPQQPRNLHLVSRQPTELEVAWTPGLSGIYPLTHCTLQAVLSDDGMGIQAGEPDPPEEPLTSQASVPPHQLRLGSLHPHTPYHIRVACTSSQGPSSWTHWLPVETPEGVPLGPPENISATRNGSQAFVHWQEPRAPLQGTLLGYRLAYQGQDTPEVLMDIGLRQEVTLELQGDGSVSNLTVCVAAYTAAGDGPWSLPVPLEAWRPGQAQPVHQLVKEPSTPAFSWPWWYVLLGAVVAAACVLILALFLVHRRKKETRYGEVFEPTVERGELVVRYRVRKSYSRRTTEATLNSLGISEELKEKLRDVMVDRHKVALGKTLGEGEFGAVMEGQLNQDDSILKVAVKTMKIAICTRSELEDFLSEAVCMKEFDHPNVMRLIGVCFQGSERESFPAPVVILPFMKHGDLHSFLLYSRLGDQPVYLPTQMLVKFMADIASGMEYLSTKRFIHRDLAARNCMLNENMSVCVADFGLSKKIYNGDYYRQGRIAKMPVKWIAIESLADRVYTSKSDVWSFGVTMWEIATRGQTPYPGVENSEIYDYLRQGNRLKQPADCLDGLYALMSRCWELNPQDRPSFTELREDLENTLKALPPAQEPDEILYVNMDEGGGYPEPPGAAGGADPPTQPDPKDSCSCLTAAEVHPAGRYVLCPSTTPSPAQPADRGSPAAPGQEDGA

[30] = molecular target: Serine/threonine-protein kinase BRSK2 (Homo sapiens) (UniProt Q8IWQ3); experiment: Activity of human BrSK2 kinase at 1 uM
[31] = molecular target: Calcium/calmodulin-dependent protein kinase type II subunit delta (Homo sapiens) (UniProt Q13557); experiment: Activity of human CaMK2delta kinase at 1 uM; method in brief: as §1
[32] = molecular target: Serine/threonine-protein kinase Chk1 (Homo sapiens) (UniProt O14757); experiment: Activity of human CHK1 kinase at 1 uM; method in brief: as §1
[33] = molecular target: Dual specificity protein kinase CLK3 (Homo sapiens) (UniProt P49761); experiment: Activity of human CLK3 kinase at 1 uM
Sequence of Dual specificity protein kinase CLK3 (Homo sapiens) (P49761 whole entry, looked up): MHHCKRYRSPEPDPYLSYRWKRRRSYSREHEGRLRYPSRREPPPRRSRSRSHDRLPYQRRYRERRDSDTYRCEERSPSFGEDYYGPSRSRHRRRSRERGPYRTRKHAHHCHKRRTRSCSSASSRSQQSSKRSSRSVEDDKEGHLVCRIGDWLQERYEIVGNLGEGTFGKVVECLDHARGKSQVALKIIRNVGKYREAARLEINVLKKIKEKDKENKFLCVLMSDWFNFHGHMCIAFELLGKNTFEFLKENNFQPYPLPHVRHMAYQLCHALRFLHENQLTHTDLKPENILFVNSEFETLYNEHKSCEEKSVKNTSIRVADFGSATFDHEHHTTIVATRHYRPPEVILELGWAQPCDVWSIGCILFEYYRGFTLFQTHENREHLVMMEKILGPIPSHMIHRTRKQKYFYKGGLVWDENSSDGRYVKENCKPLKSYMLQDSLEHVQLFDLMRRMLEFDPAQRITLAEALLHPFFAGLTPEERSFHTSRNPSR

PC-3 [34] = experiment: Induction of apoptosis in human PC3 cells assessed as PARP cleavage at 0.25 uM after 48 hrs by Western blot method; assay type: functional, cell-based
SW480 = experiment: Antiproliferative activity against human SW480 cells after 96 hrs by BrdU cell proliferation ELISA; assay type: functional, cell-based; details: SW480, 96 h
Method in brief: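 BrdU incorporation proliferation assay on cultured human tumor lines; IC50 values derived from growth inhibition.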

SK-OV-3 = experiment: Antiproliferative activity against human SKOV3 cells after 96 hrs by BrdU cell proliferation ELISA; assay type: functional, cell-based; details: SK-OV-3, 96 h
[35] = molecular target: Tyrosine-protein kinase Yes (Homo sapiens) (UniProt P07947); experiment: Inhibition of Yes kinase at 1 uM
Method in brief: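 Single-point screen within a 226-kinase panel, with compound at 1 μM and ATP at 10 μM in all assays.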

PC-3 [36] = experiment: Cell cycle arrest in human PC3 cells by accumulation at >4N phase at 4 uM after 24 hrs by flow cytometry relative to control; assay type: functional
PC-3 [37] = experiment: Cell cycle arrest in human PC3 cells by accumulation at G1 phase at 4 uM after 48 hrs by flow cytometry relative to control; assay type: functional
Method in brief: (§4)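 DNA content profiles by flow cytometry of PC-3 prostate tumor cells exposed to drug diluted in DMSO for 24 or 48 h. Phase distribution was compared with DMSO-treated control cells.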

PC-3 [38] = experiment: Cell cycle arrest in human PC3 cells by accumulation at S phase at 4 uM after 48 hrs by flow cytometry relative to control; assay type: functional; method in brief: as §4

With `O=C(O)c1ccc(Nc2ncc3c(n2)-c2ccc(Cl)cc2C(c2c(F)cccc2F)=NC3)cc1` [MLN-8054] the Activity [1] was 6%, the Activity [2] was 112% and the Activity [3] was 92%. The Activity [4] was 110%, the Activity [5] was 110% and the Activity [6] was 79%. The Activity [7] was 120%, the Activity [8] was 101% and the Activity [9] was 107%. The Activity [10] was 94%, the Activity [11] was 98% and the Activity [12] was 106%. The Activity [13] was 109%, the Activity [14] was 120% and the Activity [15] was 112%. The Activity [16] was 109%, the Activity [17] was 90% and the Activity [18] was 80%. The Activity [19] was 100%, the Activity [20] was 87% and the Activity [21] was 114%. The Activity [22] was 103%, the Activity [23] was 123% and the Activity [24] was 88%. It also gave an Activity [25] of 63%, an IC50 [26] greater than 100000 nM and an Activity (PC-3 [27]) of 73%. It also gave an Activity [28] of 120%, an Activity [29] of 41% and an Activity [30] of 99%. It also gave an Activity [31] of 123%, an Activity [32] of 109% and an Activity [33] of 81%. For the same compound, the Activity (PC-3 [34]) was “Active”, the IC50 (SW480) was 860 nM and the IC50 (SK-OV-3) was 530 nM. For the same compound, the inhibition [35] was 80%, the Activity (PC-3 [36]) was 5% and the Activity (PC-3 [37]) was 12.9%. It also gave an Activity (PC-3 [38]) of 4.9%.
